The text below walks through data of ChEMBL document CHEMBL2346587, “Design, synthesis, and evaluation of a water-soluble antofine analogue with high antiproliferative and antitumor activity” (Bioorg Med Chem, 2013).

Assay [1] has as its system A549. Description: Antitumor activity against human A549 cells xenografted in athymic nu/nu BALB/c mouse assessed as inhibition of tumor growth at 10 mg/kg, ip administered 35 days post-implantation 3 times a week relative to control. The following applies: 840 h, route intraperitoneal, read-out: TGI. The class given is functional. An outline of the steps:
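Female athymic BALB/c nu/nu mice, six weeks old; 2 × 10^6 A549 or A549-Pa cells in 0.1 mL RPMI injected s.c. into right flank on day 0. Dosing began at 95–100 mm3 tumour volume: drug in 1% cremophore in PBS given i.p. three times weekly; controls got vehicle; five mice/group. Tumour volume tracked every 3–5 days; tumours excised and weighed at end; sections immunostained for Ki-67.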

In assay [2] the test system is A549. Kind of assay: Cell cycle arrest in human A549 cells assessed as accumulation at G0/G1 phase at 100 nM after 24 hrs by flow cytometry (reference value: 62.38 %). The class given is functional.
For assay [3], the system named is A549. Kind of assay: Inhibition of AKT activation in human A549 cells assessed as reduction in c-myc protein expression at 50 to 400 nM after 24 hrs by Western blot analysis. It is filed as cell-based. An outline of the steps: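 A549 cells plated at 3 × 10^5 per 60 mm dish, grown 24 h, then exposed to a concentration series for 24 h. Lysed in boiling SDS sample buffer with NaF and orthovanadate; protein by BCA; 25–50 µg run on 8–15% SDS-PAGE, transferred to PVDF, blocked in 5% milk/PBST, primary antibodies overnight at 4 °C, secondary 1–2 h, ECL detection.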
(Immunoblotting shows a protein as a band on a membrane.)

The nature of assay [4]: Inhibition of Wnt signaling in human A549 cells assessed as reduction in cyclin D1 protein expression at 50 to 400 nM after 24 hrs by Western blot analysis. It is filed as cell-based. The method, boiled down: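 A549 cells were seeded at 3 × 10^5 per 60 mm dish, grown 24 h, then given graded compound concentrations for 24 h. Lysis was in boiling SDS buffer, with BCA protein assay. 25–50 µg per lane was run on 8–15% SDS-PAGE and blotted to PVDF. Primary antibodies (1:1000–1:2000) went on overnight at 4 °C, then secondary and ECL read-out.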

The subject of assay [5] is A549. Kind of assay: Inhibition of MDR-1 gene expression in human paclitaxel-resistant A549 cells at 50 to 200 nM after 48 hrs by RT-PCR analysis. The class given is functional, cell-based. The method, boiled down:
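A549-Pa cells (1 × 10^5 per 100 mm dish) exposed for 48 h; RNA isolated with TRI reagent, 1 µg reverse-transcribed with AMV RT and oligo(dT)15. MDR-1 amplified with specific primers: 94 °C 4 min; 35 cycles of 94 °C 30 s, 55 °C 30 s, 72 °C 30 s; 72 °C 5 min. Products resolved on 2% agarose, SYBR Safe stained.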

Assay [6] has as its system A549. Description: Cell cycle arrest in human A549 cells assessed as accumulation at G2/M phase at 400 nM after 24 hrs by flow cytometry (reference value: 22.84 %). It is filed as functional.

The structures appear in SMILES notation. Calls of active or inactive are those of the source. The calls are words filed in the database; no cut-off is given here.

For `COc1ccc2c3c(c4cc(OC)c(OC)cc4c2c1)C[C@@]1(CO)CCCN1C3`, the inhibition in vivo at 10 mg/kg in the assay with A549 [1] was 60.7%. Moreover, the Activity stood at 68.38% in the assay with A549 [2] and 20.41% in the assay with A549 [6]. Moreover, the inhibition result (in the assay on A549 [3]; in assay [4]; with A549 [5]) was “Active” in each case.
